Test [1] deals with Felis catus. The test is described as follows: Change in blood pressure in normotensive anesthetized cat. The class given is functional. The method, boiled down:
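Normotensive cats of either sex (2-4 kg) anesthetized with α-chloralose (80 mg/kg iv). Trachea, femoral artery and jugular vein cannulated. Compound given iv at 10 mg/kg, with 1 mg/kg iv used in one case. Mean blood pressure recorded by pressure transducer before and 30 min after dosing, reported as decrease in mmHg.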

For test [2], the system named is Rattus norvegicus. The test is described as follows: Antihypertensive activity in renal hypertensive rats 6 hr after oral administration (10 mg/Kg). The format is functional. The method, boiled down: (§1)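 Renal hypertensive rats (5 or 10 per group), 10 mg/kg given orally. Systolic pressure measured indirectly by tail occluding cuff with pulse sensor, once before dosing as control and again at 1, 2, 4, 6 and 8 h. Values are changes in mean systolic pressure from control (mmHg). Significance of control vs posttreatment assessed by Wilcoxon's signed rank test (p < 0.05).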

Test [3] concerns Rattus norvegicus. The test is described as follows: Antihypertensive activity in renal hypertensive rats 8 hr after oral administration (10 mg/Kg). The class given is functional. The method, boiled down: as §1
The subject of test [4] is Rattus norvegicus. The experiment in a line: Antihypertensive activity in renal hypertensive rats 1 hr after oral administration (10 mg/Kg). The class given is functional. In a few lines:
as §1

Test [5] relates to Rattus norvegicus. The experiment in a line: Antihypertensive activity in renal hypertensive rats 2 hr after oral administration (10 mg/Kg). The format is functional. In a few lines: as §1
In test [6] the test system is Rattus norvegicus. The test is described as follows: Antihypertensive activity in renal hypertensive rats 4 hr after oral administration (10 mg/Kg). The format is functional. The method, boiled down: as §1
Test [7] relates to Felis catus. The test is described as follows: Control blood pressure in normotensive anesthetized cat at dose 10 mg/Kg iv.

`CCOC(=O)CC(c1nnn[nH]1)c1c[nH]c2ccc(OC)cc12` (stereo not given): the BP with Felis catus [1] is on record as -11 mmHg; with Rattus norvegicus [2], -16 mmHg; with Rattus norvegicus [3], -11 mmHg; with Rattus norvegicus [4], -16 mmHg; in the test with Rattus norvegicus [5], -21 mmHg; with Rattus norvegicus [6], -25 mmHg. In addition, the “control BP” value with Felis catus [7] was 136 mmHg.

In the case of `CCOC(=O)CC(c1nnn[nH]1)c1c[nH]c2cccc(Cl)c12` (stereo not given), the BP was -35 mmHg with Felis catus [1]; -2 mmHg in the test with Rattus norvegicus [2]; 4 mmHg in the test with Rattus norvegicus [3]; -4 mmHg in the test on Rattus norvegicus [4]; -12 mmHg in the test with Rattus norvegicus [5]; -5 mmHg in the test with Rattus norvegicus [6]. Further, the “control BP” value in the test with Felis catus [7] was 135 mmHg.

For the molecule `COC(=O)C(CN)c1c[nH]c2ccccc12.Cl` (stereo not given), the BP in the test on Felis catus [1] is reported as -53 mmHg; in the test with Rattus norvegicus [2], -6 mmHg; with Rattus norvegicus [3] it was -7 mmHg; in the test with Rattus norvegicus [4], -7 mmHg; in the test on Rattus norvegicus [5] it was -9 mmHg; in the test with Rattus norvegicus [6], -9 mmHg. In addition, the “control BP” value in the test with Felis catus [7] was 156 mmHg.

Turning to `CCOC(=O)C(CNC(C)=O)c1cn(C(=O)OCC)c2ccccc12` (stereo not given), the BP is -49 mmHg with Felis catus [1]; -22 mmHg in the test on Rattus norvegicus [2]; -18 mmHg in the test with Rattus norvegicus [3]; -3 mmHg in the test on Rattus norvegicus [4]; -3 mmHg in the test with Rattus norvegicus [5]; -18 mmHg in the test with Rattus norvegicus [6]. For the same molecule, in the test on Felis catus [7], the “control BP” value is on record as 135 mmHg.

Consider `CCOC(=O)CC(c1nnn[nH]1)c1c[nH]c2ccccc12` (stereo not given), for which the BP is 2 mmHg in the test with Felis catus [1]; -22 mmHg in the test with Rattus norvegicus [2]; -7 mmHg with Rattus norvegicus [3]; -4 mmHg in the test with Rattus norvegicus [4]; -22 mmHg with Rattus norvegicus [5]; -27 mmHg in the test on Rattus norvegicus [6]. The “control BP” value in the test on Felis catus [7] is reported as 168 mmHg.

As for `COc1ccc2[nH]cc(C(CNC(C)=O)C(=O)O)c2c1` (stereo not given), the BP with Felis catus [1] was -14 mmHg; with Rattus norvegicus [2] it was -28 mmHg; in the test on Rattus norvegicus [3], -8 mmHg; in the test with Rattus norvegicus [4], -16 mmHg; with Rattus norvegicus [5], -18 mmHg; with Rattus norvegicus [6], -24 mmHg. For the same molecule, in the test on Felis catus [7], the “control BP” value was determined as 154 mmHg.

For the molecule `CCOC(=O)CC(c1nnn[nH]1)c1c[nH]c2cc(Cl)ccc12` (stereo not given), the BP with Felis catus [1] is -20 mmHg; in the test on Rattus norvegicus [2], -17 mmHg; in the test on Rattus norvegicus [3], -11 mmHg; with Rattus norvegicus [4], -5 mmHg; with Rattus norvegicus [5], 2 mmHg; with Rattus norvegicus [6] it was -4 mmHg. Moreover, the “control BP” value with Felis catus [7] is reported as 175 mmHg.

For `CCOC(=O)CC(c1nnn[nH]1)c1c[nH]c2cc(OC)c(OC)cc12` (stereo not given), the BP with Felis catus [1] is -6 mmHg; in the test on Rattus norvegicus [2], -25 mmHg; in the test with Rattus norvegicus [3], -14 mmHg; in the test with Rattus norvegicus [4], -11 mmHg; with Rattus norvegicus [5], -15 mmHg; in the test with Rattus norvegicus [6], -20 mmHg. In the test on Felis catus [7], the “control BP” value is listed as 164 mmHg.

As to `CCOC(=O)NCC(c1nnn[nH]1)c1c[nH]c2ccccc12` (stereo not given), the BP in the test with Felis catus [1] is recorded as 5 mmHg; with Rattus norvegicus [2], -17 mmHg; in the test with Rattus norvegicus [3], -15 mmHg; in the test on Rattus norvegicus [4] it was -10 mmHg; in the test with Rattus norvegicus [5] it was -6 mmHg; with Rattus norvegicus [6], -24 mmHg. Moreover, in the test on Felis catus [7], the “control BP” value is 155 mmHg.

In the case of `CCOC(=O)C(CNC(C)=O)c1cn(C(=O)OCC)c2ccc(OC)cc12` (stereo not given), the BP is recorded as 0 mmHg in the test with Felis catus [1]; -20 mmHg in the test with Rattus norvegicus [2]; -14 mmHg with Rattus norvegicus [3]; -15 mmHg in the test with Rattus norvegicus [4]; -12 mmHg in the test with Rattus norvegicus [5]; -21 mmHg in the test with Rattus norvegicus [6]. Besides, the “control BP” value in the test with Felis catus [7] was determined as 195 mmHg.

Consider `COC(=O)CC(CN)c1c[nH]c2ccc(OC)cc12` (stereo not given), for which the BP with Felis catus [1] is on record as -25 mmHg; in the test with Rattus norvegicus [2], -13 mmHg; in the test with Rattus norvegicus [3] it was -12 mmHg; with Rattus norvegicus [4] it was -14 mmHg; with Rattus norvegicus [5] it was -15 mmHg; with Rattus norvegicus [6], -6 mmHg. Moreover, the “control BP” value with Felis catus [7] is 166 mmHg.

Regarding `NCC(CC(=O)O)c1c[nH]c2cc(Cl)ccc12` (stereo not given), the BP in the test with Felis catus [1] is on record as 5 mmHg; with Rattus norvegicus [2] it was -9 mmHg; with Rattus norvegicus [3], -2 mmHg; with Rattus norvegicus [4], 2 mmHg; with Rattus norvegicus [5], 5 mmHg; in the test with Rattus norvegicus [6] it was -9 mmHg. Besides, the “control BP” value in the test with Felis catus [7] came out at 160 mmHg.

For `COC(=O)CC(CN)c1c[nH]c2cc(Cl)ccc12` (stereo not given), the BP in the test with Felis catus [1] was -10 mmHg; in the test on Rattus norvegicus [2], -11 mmHg; in the test on Rattus norvegicus [3] it was -6 mmHg; in the test on Rattus norvegicus [4], 2 mmHg; in the test with Rattus norvegicus [5], -4 mmHg; with Rattus norvegicus [6], -3 mmHg. Moreover, the “control BP” value in the test on Felis catus [7] turned out to be 158 mmHg.

On to `NCC(c1nnn[nH]1)c1c[nH]c2ccccc12` (stereo not given), for which the BP is reported as -5 mmHg in the test on Felis catus [1]; 5 mmHg with Rattus norvegicus [2]; 2 mmHg in the test on Rattus norvegicus [3]; 8 mmHg with Rattus norvegicus [4]; 1 mmHg with Rattus norvegicus [5]; 8 mmHg with Rattus norvegicus [6]. Besides, the “control BP” value with Felis catus [7] is recorded as 155 mmHg.

For the molecule `NCC(C(=O)O)c1c[nH]c2ccccc12` (stereo not given), the BP is on record as -10 mmHg with Felis catus [1]; -13 mmHg in the test on Rattus norvegicus [2]; -8 mmHg in the test with Rattus norvegicus [3]; -6 mmHg in the test with Rattus norvegicus [4]; -8 mmHg in the test with Rattus norvegicus [5]; -10 mmHg in the test on Rattus norvegicus [6]. Besides, in the test with Felis catus [7], the “control BP” value is reported as 153 mmHg.

As for `COC(=O)C(CN)c1c[nH]c2ccc(O)cc12.Cl` (stereo not given), the BP in the test with Felis catus [1] is -85 mmHg; with Rattus norvegicus [2], 0 mmHg; in the test on Rattus norvegicus [3], 7 mmHg; in the test with Rattus norvegicus [4], 7 mmHg; in the test on Rattus norvegicus [5] it was 1 mmHg; in the test on Rattus norvegicus [6], 4 mmHg. In the test with Felis catus [7], the “control BP” value turned out to be 135 mmHg.

With `CCOC(=O)C(C)(N)Cc1c[nH]c2ccc(O)cc12` (stereo not given), the BP in the test with Felis catus [1] is 9 mmHg; with Rattus norvegicus [2] it was 22 mmHg; in the test with Rattus norvegicus [3] it was 6 mmHg; with Rattus norvegicus [4], -2 mmHg; with Rattus norvegicus [5], -7 mmHg; in the test with Rattus norvegicus [6], 14 mmHg. In addition, the “control BP” value in the test on Felis catus [7] is listed as 142 mmHg.

With `CCOC(=O)C(N)Cc1c[nH]c2ccc(O)cc12` (stereo not given), the BP in the test on Felis catus [1] is -24 mmHg; in the test with Rattus norvegicus [2] it was 2 mmHg; in the test on Rattus norvegicus [3], 1 mmHg; with Rattus norvegicus [4], -14 mmHg; in the test with Rattus norvegicus [5] it was -5 mmHg; in the test with Rattus norvegicus [6], 2 mmHg. The “control BP” value in the test with Felis catus [7] is reported as 156 mmHg.

Consider `COC(=O)C(CN)c1c[nH]c2cccc(Cl)c12.Cl` (stereo not given), for which the BP in the test with Felis catus [1] is given as -10 mmHg; with Rattus norvegicus [2] it was -9 mmHg; in the test on Rattus norvegicus [3], -8 mmHg; with Rattus norvegicus [4], -7 mmHg; in the test with Rattus norvegicus [5] it was -9 mmHg; in the test on Rattus norvegicus [6] it was -20 mmHg. Besides, the “control BP” value in the test with Felis catus [7] stood at 131 mmHg.

For the molecule `CCOC(=O)C(CN)c1c[nH]c2ccc(Br)cc12.Cl` (stereo not given), the BP with Felis catus [1] is reported as -18 mmHg; in the test on Rattus norvegicus [2], -3 mmHg; in the test on Rattus norvegicus [3] it was 1 mmHg; with Rattus norvegicus [4], -3 mmHg; with Rattus norvegicus [5], -7 mmHg; in the test with Rattus norvegicus [6] it was -2 mmHg. Besides, in the test on Felis catus [7], the “control BP” value is recorded as 143 mmHg.
